# Screens: PubChem, The Scripps Research Institute Molecular Screening Center
# V1aR counter: activates human V1a receptor in oxytocin agonist counter-screen. activation, % at 3 µM. 320,000 compounds, 0.25% hits. AID 2797. CHO-V1R cells, Fluo-8 calcium fluorescence, agonist mode; 0% DMSO, 100% 3 nM vasopressin. P37288;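 active = activation above the mean activation of all tested compounds plus 3 SD, per screening run, cut at about 20% in these data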;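 note: signal is peak over basal fluorescence ratio across a 100 second FLIPR read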
# TRPN1 ag: agonists of zebrafish TRPN1 channel; HEK293 zebrafish TRPN1-YFP, Fluo-8 calcium fluorescence; 100% = response to 87 µM carbachol; activation, % at 3 µM; 220,000 compounds, 0.18% hits;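 active = activation above its plate's cutoff, the mean activation of test wells on that plate plus 3 SD, cut at about 19% in these data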;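 note: 0% = DMSO alone and 100% = 87 µM carbachol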
#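 Material: zebrafish TRPN1-YFP in HEK293 cells. Doses: one dose of 3 µM, 0.3% DMSO. Incubation: dye 1 h 37 °C plus 30 min RT. Measured by: intracellular calcium fluorescence with Fluo-8.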
# OXTR potentiator: human OXTR potentiation. P30559. CHO-OTR cells, Fluo-8 calcium fluorescence, potentiator mode; 0% = oxytocin EC15, 100% = EC100. activation, % at 3 µM. 320,000 compounds, 0.061% hits. AID 2445;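 active = activation above that plate's cutoff, the mean activation of tested compounds plus 3 SD, cut at about 6.6% in these data, passing the limit was not always enough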;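 note: 100% uses oxytocin at 75 nM as the full agonist control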
# Target sequence (P30559 whole entry, looked up): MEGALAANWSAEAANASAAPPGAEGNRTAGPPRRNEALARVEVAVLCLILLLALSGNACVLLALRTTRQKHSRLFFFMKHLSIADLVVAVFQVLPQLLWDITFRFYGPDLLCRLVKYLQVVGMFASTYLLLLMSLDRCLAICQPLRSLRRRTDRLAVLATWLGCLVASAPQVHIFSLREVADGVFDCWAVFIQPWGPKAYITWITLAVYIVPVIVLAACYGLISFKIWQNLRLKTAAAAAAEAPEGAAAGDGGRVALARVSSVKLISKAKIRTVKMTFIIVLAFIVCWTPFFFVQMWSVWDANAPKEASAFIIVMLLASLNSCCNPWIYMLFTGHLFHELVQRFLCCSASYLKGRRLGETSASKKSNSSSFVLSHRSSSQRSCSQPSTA
#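 test system = CHO-OTR cells, human receptor | compound = single-point 3.0 µM | schedule = 6 min compound pre-incubation at room temperature, 100 s kinetic read | signal = Fluo-8 no-wash calcium dye fluorescence, excitation 470-495 nm, emission 515-575 nm | repeats = single well per compound, singlicate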
# TRPML3 ag: agonists of human TRPML3 channel | Q8TDD5 | HEK293 TRPML3-YFP, Fluo-8 calcium fluorescence; 100% = the carbachol control signal | activation, % at 3 µM | 220,000 compounds, 0.29% hits | AID 1448;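 active = activation above its plate's cutoff, the mean activation of the plate's test wells plus 3 SD, cut at about 12% in these data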;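 note: 0% = DMSO only wells and 100% = carbachol wells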
#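 Test system: HEK293 cells stably carrying human TRPML3-YFP; Doses: single dose, 3 µM final nominal compound, 0.3% DMSO final; Schedule: dye loading 1 h 37 °C then 30 min ambient, 125 s read; Technique: Fluo-8 calcium fluorescence; Benchmarks: high control carbachol 87 µM, low control DMSO.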
# OXTR ag: human OXTR agonism | 320,000 compounds, 0.32% hits | activation, % at 3 µM | CHO-OTR cells, Fluo-8 calcium fluorescence; normalized: DMSO 0%, oxytocin 100% | P30559;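 active = activation above the mean of all tested compounds plus 3 SD, cutoff set per screening run, cut at about 20% in these data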;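 note: peak over basal fluorescence ratio from a 100 s FLIPR kinetic read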
# An asterisk follows results filed as active; . = no result given. A selection: hits, their analogues and other compounds. The true share with any hit is near 0.55%.
SMILES,V1aR counter,TRPN1 ag,OXTR potentiator,TRPML3 ag,OXTR ag
N#C/C(=N\Nc1cccc(C(F)(F)F)c1)C(=O)c1ccsc1,13.1,24.2*,-12.1,13.7*,12.0
CCOC(=O)Cn1c(=O)oc2cc(S(=O)(=O)Nc3ccc(F)cc3)ccc21,33.0*,19.1*,-10.4,6.7,36.0*
COc1ccccc1N1CCN(C(=O)c2ccc(N(C)S(=O)(=O)c3ccccc3)cc2)CC1,5.7,.,-12.3,.,3.1
Cn1c2c(c(=O)n(C)c1=O)C(C(F)(F)F)(C(F)(F)F)N=C(c1ccc(Cl)cc1)N2,8.1,29.3*,-7.9,20.4*,14.1
Cc1ccc(N2C(=O)c3cccc4c(C(=O)O)ccc(c34)C2=O)cc1,1.2,1.2,-1.2,1.1,0.8
Cc1nn(-c2ccccc2)c(C)c1/C=C/C(=O)OCC(=O)Nc1ccc(S(N)(=O)=O)cc1,0.1,.,0.3,.,-0.5
COC(=O)c1ccc(NC(=O)Nc2cccc(F)c2)cc1,13.5,19.4*,-15.5,9.7,13.0
C=CCn1c(SCC(=O)N2CCCC2=O)nc2sc(CC)cc2c1=O,40.0*,.,-11.7,.,38.2*
Cc1ccnc(NS(=O)(=O)c2cc(C(F)(F)F)ccc2Cl)c1,1.7,0.2,-3.9,-0.1,0.3
CN(C)C=Nc1c(Br)cc(Br)c2nonc12,84.2*,8.2,-17.4,7.6,106.3*
CC(=O)NNC(=S)NC(=O)c1ccc(C)cc1,0.6,0.4,-5.1,0.4,-0.9
Cc1c(CCOC(=O)c2cccc([N+](=O)[O-])c2)sc[n+]1CC(=O)c1ccccc1,-0.5,-1.2,-3.6,0.0,0.5
CCC1=NN2C(=N)/C(=C/c3cc(C)n(Cc4ccccc4)c3C)C(=O)N=C2S1,69.4*,0.4,-21.7,0.3,52.7*
CC1=NN2C(=N)/C(=C\c3cc(C)n(-c4ccccc4)c3C)C(=O)N=C2S1,0.5,0.8,-11.4,0.5,0.0
CCOC(=O)/C(=C/C=C1\Sc2ccccc2N1CC)C(C)=O,49.3*,51.1*,-17.1,22.6*,46.0*
O=C1NC(=O)C(CC(=O)N(Cc2ccco2)C2(C(=O)NC3CCCC3)CCCCC2)N1 (centres undefined),0.1,2.5,-13.0,1.3,-1.3
C/C(=C1/C(=O)N(c2ccc([N+](=O)[O-])cc2)N=C1c1ccccc1)N(C)C,62.4*,31.3*,-12.9,2.9,54.1*
Cc1ccc(N=Cc2sc(O)c3ccccc23)cc1,36.6*,12.6,-14.4,8.0,28.7*
COc1cc(S(=O)(=O)N2CCN(C)CC2)ccc1Cl,1.2,-0.5,4.5,0.1,0.0
CCOc1ccccc1N1CCN(C(=O)C2=CC=CN3CCS(=O)(=O)N=C23)CC1,0.8,.,1.3,.,-0.3
O=C(NCC(c1ccco1)N1CCCCC1)c1ccc(S(=O)(=O)Nc2ccccc2)cc1 (centres undefined),4.6,.,-5.8,.,5.6
CCCc1nnc(NC(=O)Cn2c(=O)oc3ccccc32)s1,5.2,0.8,-20.9,0.8,7.8
Cc1ccc(O)c(C(=O)c2cc(C#N)c(=O)n(-c3nccs3)c2)c1,53.9*,45.0*,-14.7,18.6*,66.3*
CCN(CC)S(=O)(=O)c1ccc(OC(C)C)c(NC(=O)c2c3c(nc4ccccc24)CCN(Cc2ccccc2)C3)c1,2.1,-2.5,-16.9,0.9,1.0
COc1ccc(CNc2nc(NC(C)=O)nn2-c2ccccc2)cc1,0.0,.,-5.4,.,0.0
SMILES,V1aR counter,TRPN1 ag,OXTR potentiator,TRPML3 ag,OXTR ag
Cc1onc(-c2ccccc2)c1C(=O)Nc1nnc(C(C)C)s1,0.3,.,-1.4,.,-0.5
CN1/C(=C/c2cccc[n+]2CCO)Sc2ccccc21,-0.4,.,-13.7,.,0.2
N=c1c2c(-c3ccccc3)c(-c3ccccc3)n(Cc3ccco3)c2ncn1Cc1ccco1,36.5*,3.3,-30.1,2.1,36.3*
CN(C)CCCOC(=O)COc1ccc(Br)cc1,-1.1,0.0,-4.4,0.7,2.4
O=C(O)c1cccc(CN2C(=O)c3ccccc3C2=O)c1,0.4,.,-13.0,.,-0.1
Cc1cccc(NC(=S)NC(=O)CCc2ccccc2)c1,-0.6,-1.4,-9.1,-0.1,-2.9
O=[N+]([O-])c1ccc(C2=NN(c3ccccc3)C(c3ccco3)C2)cc1 (centres undefined),.,24.1*,.,12.0*,.
COc1ccc(S(=O)(=O)N(CC(=O)NCc2ccncc2)c2ccc(C)cc2)cc1OC,1.2,.,-10.9,.,0.8
Cc1onc(-c2ccccc2)c1C(=O)NNC(=S)NC(=O)c1ccc(Cl)cc1Cl,101.5*,7.1,-11.7,1.7,101.9*
Cc1cccc(C)c1NC(=O)COC(=O)c1c2c(nc3ccccc13)/C(=C\c1ccc3c(c1)OCO3)CCC2,51.5*,134.6*,-5.1,39.5*,52.2*
CCOc1ccccc1N(CC(=O)N1CCOCC1)S(=O)(=O)c1ccccc1,0.7,6.2,0.1,182.0*,-0.3
Cc1ccc(-c2oc3ccccc3c(=O)c2O)cc1,5.5,0.1,-9.6,-0.6,6.6
CCCCCCCCCCCCCCCCn1cc[n+](C)c1,34.9*,1.5,-20.0,0.5,25.1*
Cc1cc(C)nc(/N=C(\N)Nc2ccc(OCc3ccccc3)cc2)n1,76.8*,111.5*,-17.5,101.5*,75.1*
C#CCOCCOCCOCCNc1nc(N2CCN(C(=O)CCCCCCCCCCNC(=O)Cn3cc(CCCCCN)nn3)CC2)nc(N2CCN(C(=O)CCCCCCCCCCNC(=O)[C@H](CO)n3cc(CCCCCN)nn3)CC2)n1,25.7*,.,-15.1,.,24.9*
O=C1c2cccc3c(O)ccc(c23)C(=O)N1c1ccc(Cl)cc1,183.7*,.,-26.9,.,186.2*
CCN(CC)c1ccc(/C=C/C(=O)c2ccc(Br)cc2)cc1,153.8*,55.8*,-7.4,58.9*,142.9*
CN(CC(=O)Nc1cccc(F)c1)C(=O)CCc1nc2cc(S(=O)(=O)N3CCOCC3)ccc2n1C,-0.4,.,1.4,.,0.3
COc1cc(/C=C2/SC(=S)N(CC3CCCO3)C2=O)ccc1O (centres undefined),31.7*,37.4*,-15.6,33.7*,47.8*
CN1/C(=C/C=C(C#N)C#N)C(C)(C)c2ccccc21,-0.9,0.8,-5.5,1.0,-3.0
COc1ccc(/C=C2/SC(=S)N(NS(=O)(=O)c3ccccc3)C2=O)cc1,3.0,.,-5.8,.,-0.5
CN(C)CCCN(CCCN(C)C)C(=S)Nc1ccc(S(=O)(=O)N2CCOCC2)cc1,0.9,1.9,-2.6,0.1,0.9
COc1cc(/C=C(\C#N)c2nc3ccccc3o2)ccc1O,23.9*,65.5*,-32.5,16.0*,29.7*
